# ChEMBL document CHEMBL3124841, “Discovery of vinyl sulfones as a novel class of neuroprotective agents toward Parkinson's disease therapy” (J Med Chem, 2014)
# Calls of active or inactive are those of the source. No cut-off for these calls is given here.
# Experiments:
# [1] = target: T1, Nuclear factor erythroid 2-related factor 2 (Mus musculus) (UniProt Q60795); experiment: Activation of Nrf2 in mouse CATH.a cells assessed as increase in total Nrf2 protein level at 1 uM after 24 hrs by western blot analysis; format: cell-based
# T1 sequence (whole entry): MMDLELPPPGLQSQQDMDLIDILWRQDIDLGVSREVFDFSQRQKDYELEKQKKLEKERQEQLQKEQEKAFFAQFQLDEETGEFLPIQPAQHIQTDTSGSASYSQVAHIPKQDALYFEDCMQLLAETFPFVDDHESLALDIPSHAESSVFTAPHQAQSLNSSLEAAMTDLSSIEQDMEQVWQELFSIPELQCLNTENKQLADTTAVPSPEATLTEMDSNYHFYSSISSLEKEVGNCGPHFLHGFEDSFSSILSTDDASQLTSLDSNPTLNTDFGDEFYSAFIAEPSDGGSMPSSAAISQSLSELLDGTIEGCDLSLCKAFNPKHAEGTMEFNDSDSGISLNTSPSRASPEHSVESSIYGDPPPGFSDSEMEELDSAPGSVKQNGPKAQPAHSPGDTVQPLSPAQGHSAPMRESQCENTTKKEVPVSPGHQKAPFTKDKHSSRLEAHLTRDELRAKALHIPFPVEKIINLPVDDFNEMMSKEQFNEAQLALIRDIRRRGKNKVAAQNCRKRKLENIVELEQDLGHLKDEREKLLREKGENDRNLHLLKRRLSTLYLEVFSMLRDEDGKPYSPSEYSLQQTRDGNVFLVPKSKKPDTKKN
# How it was run: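 CATH.a cells (RPMI 1640, 8% horse serum, 4% FBS, 37 °C, 5% CO2) exposed to various concentrations for 24 h. Whole-cell lysate in RIPA buffer with protease inhibitors, 10% SDS-PAGE, Nrf2 immunoblot, chemiluminescence, densitometry normalized to β-actin. At least duplicate cultures, averaged, fold of untreated control ± SEM.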
# Mus musculus = species on record: Mus musculus; experiment: Neuroprotection against BH4-induced mouse CATH.a cell death assessed as cell viability at 0.1 uM treated for 20 hrs prior to BH4 challenge for 24 hrs by ATP assay; format: functional
# How it was run: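 CATH.a cells (2.4 × 10⁴/well) pretreated with graded concentrations for 20 h, then challenged with 200 μM BH4 for a further 24 h. Viability as cellular ATP by CellTiter-Glo luminescence. At least duplicate cultures, percent of untreated control ± SEM, compared with BH4-treated cells.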
compound,measurement,setting,value
COc1ccccc1S(=O)(=O)/C=C/c1ccccc1Cl,Activity,[1],Active
same,Activity,Mus musculus,Active
